Data on two molecules can be found in ChEMBL document CHEMBL1123277, “Reactive 5'-substituted thymidine derivatives as potential inhibitors of nucleotide biosynthesis” (J Med Chem, 1986).

Series [1] is described as follows: Half-life is estimated by TLC. Format: ADME. Summed up:
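Reactivity toward thiol was measured at pH 7. A 0.25–0.5% solution of compound in MeOH was mixed 1:1 with 1% mercaptoethanol in pH 7 buffer. Loss of alkylating activity was followed by TLC with 4-(4-nitrobenzyl)pyridine spray, and the half-life was estimated from this.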

A further series deals with HEp-2. Nature of the series: Compound was tested for the cytotoxic concentration that produces 50% inhibition of cloning of H.Ep.-2 cells. As to conditions: Homo sapiens, read-out: I50. Format: functional, cell-based.
Series [2] has as its system L1210. The experiment in a line: Compound was tested for the cytotoxic concentration that produces 50% inhibition of L1210 cells. Format: functional, cell-based. The following applies: Mus musculus, read-out: I50.
In a further series the test system is P388. The experiment in a line: Compound was tested in vivo in […] murine leukemia cells in mice at dose of 200 mg/kg. Format: functional. As to conditions: Mus musculus.
The subject of series [3] is L1210. The experiment in a line: Compound was tested for the cytotoxic concentration that produces 50% inhibition of L1210 cells. The class given is functional, cell-based. As to conditions: Mus musculus, read-out: I50.

Some results are limits rather than exact numbers.

Take `Cc1cn(C2CC(O)C(CNC(=O)CCl)O2)c(=O)[nH]c1=O` (stereo not given): the half-life (usually how long it takes for the measured level to halve) in series [1] was 3 h. The figures for the IC50 in the series with HEp-2 and in the series with L1210 [2] were 25 µM and 130 µM, respectively. Further, in the series on P388, the ILS (usually the gain in survival time of treated over control animals, in per cent) at 200 mg/kg is 9%.
As to `Cc1cn(C2CC(O)C(CN(C)C(=O)CCl)O2)c(=O)[nH]c1=O` (stereo not given), the IC50 in the series on L1210 [3] was > 120 µM.
